Test results as given in ChEMBL document CHEMBL3286203, “Reactive oxygen species (ROS) inducible DNA cross-linking agents and their effect on cancer cells and normal lymphocytes” (J Med Chem, 2014).

How the values were obtained:
[1] = Drug level in deuterated phosphate buffer treated with 40 mM N,N-Bis(2-chloroethyl)-4-(4,4,5,5-tetramethyl-1,3,2-dioxaborolan-2-yl)aniline after 24 hrs by 1H-NMR analysis; type: physicochemical
Procedure, shortened: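 1H NMR of the boronate mustard (40 mM) held 24 h in deuterated potassium phosphate buffer (4.0 mM) with no H2O2. Solvent was 1.0 M deuterated potassium phosphate buffer/DMSO-d6/D2O = 2:450:48.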

[2] = Induction of [32P]-labeled 49-mer oligonucleotide duplex DNA 12 with GNC sequence at terminus (unknown origin) interstrand cross-linking at 50 uM after 16 hrs by PAGE in presence of H2O2
Procedure, shortened: (§1)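 32P-labelled 12a (1.0 μM) annealed with 1.5 equiv of 12b in 10 mM potassium phosphate pH 7 / 100 mM NaCl (65 °C for 3 min, then slow cooling). Duplex incubated with compound (final 1 μM–5 mM), with or without H2O2, in NaCl and potassium phosphate pH 8 at room temperature for 16 h. Quenched in formamide; 20% denaturing PAGE.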

[3] = Ratio of induction of [32P]-labeled 49-mer oligonucleotide duplex DNA 12 with GNC sequence at terminus (unknown origin) interstrand cross-linking in presence of H2O2 to induction of [32P]-labeled 49-mer oligonucleotide duplex DNA 12 with GNC sequence at terminus (unknown origin) in absence of H2O2; procedure, shortened: as §1
[4] = Induction of [32P]-labeled 49-mer oligonucleotide duplex DNA 12 with GNC sequence at terminus (unknown origin) interstrand cross-linking at 1 mM after 16 hrs by PAGE; procedure, shortened: as §1

Row | Compound | Drug metabolism [1] | Activity [2] [%] | Ratio [3] | Activity [4] [%]
1 | CC(C)(O)C(C)(C)O | metabolite_detected |  |  | 
2 | CC1(C)OB(c2ccc(N(CCOS(C)(=O)=O)CCOS(C)(=O)=O)cc2)OC1(C)C |  | 3 | 3 | 22
